Screening results deposited in PubChem by several laboratories.
Shown are actives, neighbours in structure and some others; about 0.95% of the full set was active somewhere.
ASAP1 inh: ASAP1 ArfGAP inhibition. Q9ULH1. ASAP1-stimulated ARF1 GTP hydrolysis, GDP FP detection. inhibition, % at 16.5 µM. actives 0.19% (n = 360,000); in the data active = inhibition above about 25%;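 note: 0% = vehicle with enzyme and substrate and 100% = no enzyme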
ARFGAP1 inhibitor: inhibits rat ARF GTPase activating protein 1 | Q62848 | Arfgap1-stimulated ARF1 GTP hydrolysis, GDP FP detection | inhibition, % at 16.5 µM | actives 0.26% (n = 360,000);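 active = inhibition above a per-plate limit, mean inhibition of low control wells plus 3 SD, cut at about 25% in these data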;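 note: 0% = DMSO wells with enzyme and 100% = wells lacking Arfgap1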
Target sequence (Q62848 1-136 limits assumed): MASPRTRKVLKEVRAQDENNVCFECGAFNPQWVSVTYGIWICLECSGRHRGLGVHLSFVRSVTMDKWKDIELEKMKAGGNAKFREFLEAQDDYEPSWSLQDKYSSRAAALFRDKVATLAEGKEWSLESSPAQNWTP
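Material: truncated rat Arfgap1 GAP domain; Incubation: compound-enzyme preincubation 20 min, reaction 120 min, detection 60 min, 25 °C; Read-out: percent inhibition of Arfgap1-stimulated GTP hydrolysis; Technique: FP, GDP Alexa 633 tracer displaced from anti-GDP antibody, 620/688 nm; Controls: No-Arfgap1 wells (100%) versus DMSO full-reaction wells (0%); Replication: single well per compound.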
HNF4A DNA FP: change in binding of human HNF4 alpha to DNA; HNF4a-FITC DNA binding, fluorescence polarization, 1 h; activity change, % at 10 µM; actives 0.3% (n = 360,000); AID 1224865; in the data active = activity change above about 30%, passing the limit was not always enough
CSN inh: CSN deneddylation inhibition; actives 0.38% (n = 360,000); inhibition, % at 12.5 µM; Purified CSN, SCF-Nedd8-OG deneddylation, fluorescence polarization; AID 651999;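 active = pattern-corrected inhibition above about 35%, with an unprinted fluorescence ratio check between 0.5 and 1.5, limit read from the data, passing the limit was not always enough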;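 note: 0% = enzyme with substrate and 100% = substrate without enzyme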
Target sequence (Q92905 whole entry, looked up, one chain of several): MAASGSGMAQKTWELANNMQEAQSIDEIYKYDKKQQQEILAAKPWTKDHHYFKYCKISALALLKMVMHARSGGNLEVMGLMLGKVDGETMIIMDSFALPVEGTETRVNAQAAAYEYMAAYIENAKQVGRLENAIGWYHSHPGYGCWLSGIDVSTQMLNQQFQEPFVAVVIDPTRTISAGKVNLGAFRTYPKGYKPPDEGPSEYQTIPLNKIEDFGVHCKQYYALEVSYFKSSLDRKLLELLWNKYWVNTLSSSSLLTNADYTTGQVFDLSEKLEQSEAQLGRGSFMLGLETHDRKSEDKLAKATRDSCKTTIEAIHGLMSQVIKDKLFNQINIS
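Detection – fluorescence polarization · System – HEK293T-derived human Csn5 enzyme · Controls – substrate-only high control, full reaction low control · Timing – 90 min, room temperature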
HNF4a DNA conf: change in binding of human HNF4 alpha to DNA, retest; shares compounds with HNF4A DNA FP; HNF4A-FITC DNA binding, fluorescence polarization, 1 h; activity change, % at 12.5 µM; actives 99% (n = 210); AID 1224897; call rule not given here
The depositor's hits bear a star; x = no result given.

SMILES	ASAP1 inh	ARFGAP1 inhibitor	HNF4A DNA FP	CSN inh	HNF4a DNA conf
O=C1NC(=S)N(C(=O)c2ccc(F)cc2)/C1=C/c1ccccc1	7.1	-4.3	77.9*	54.6*	88.6*
COc1ccc(NC(=O)CN(C)S(=O)(=O)c2ccc(C)cc2)c([N+](=O)[O-])c1	7.8	-3.9	58.8*	11.2	58.6*
CN1C=CC(=CC=C2C=CC(=O)C=C2)C=C1	-10.8	-14.5	54.2*	33.7	48.3*
COC(=O)C1C2CC3c4[nH]c5cc(OC)ccc5c4CCN3CC2CC(OC2CCCCO2)C1OC (stereo not drawn)	7.3	7.4	30.6	1.3	x
COc1ccccc1-n1c2nc3ccccc3nc2c2c(=O)n(-c3cc(C)cc(C)c3)cnc21	1.6	18.3	6.3	-1.6	x
CCOCCOC(=O)C1=C(C)NC(=O)NC1c1cc2c(cc1Br)OCO2 (stereo not drawn)	3.9	-2.7	-1.7	-5.6	x
Cn1c(=O)c(=O)n(C)c2cc(S(=O)(=O)N3CCc4ccccc43)ccc21	-2.6	0.5	42.7*	12.2	46.6*
COc1ccccc1C(=O)N1CCN(C(=O)c2oc3c(C)c(C)ccc3c2C)CC1	9.2	19.1	0.5	1.2	x
COc1ccc2c(-c3ccccc3)cc(SCC(N)=O)nc2c1	10.5	21.1	42.9*	22.7	48.5*
O=C(/C=C\Nc1ccc2c(c1)OCO2)c1ccc(Cl)s1	9.8	5.9	88.0*	21.1	61.3*
COc1ccc(-c2ccc3c(c2)S(=O)(=O)c2cccc(C(=O)NC4CCCC4)c2C3=O)cc1OC	-9.4	6.0	51.3*	8.9	57.0*
CN1C(=O)/C(=C/C=C2/CCCN2C)N(C)C1=S	6.2	-2.3	45.6*	-4.0	82.0*
N#C/C(=C/C1=C(N2CCOCC2)C(=C/c2cccc([N+](=O)[O-])c2)/CC1)C(=O)Nc1ccccc1F	-11.5	-0.8	48.6*	53.2*	64.8*
Cc1cccc(-c2c3c(=O)n(C)c(=O)n(C)c3c3nnc4ccccc4n23)c1	-5.3	12.3	49.5*	10.1	32.0*
CCOC(=O)C1=C(C)N=c2s/c(=C\c3ccc(OCC(=O)O)cc3)c(=O)n2C1c1ccc(OC(C)C)cc1 (stereo not drawn)	-10.9	3.2	-0.2	7.2	x
NC(=O)CC(NC(=O)Cc1ccc(Br)cc1)c1ccc(NC2CCCC2)c([N+](=O)[O-])c1 (stereo not drawn)	5.7	-4.0	49.9*	26.9	49.3*
O=C(N/N=C/c1cccnc1)c1cccc(S(=O)(=O)Nc2cccc(Cl)c2)c1	-5.4	-0.2	-6.2	-0.1	x
Cn1cccc1/C=C1\Cc2ccccc2C1=O	-2.2	-0.3	15.8	1.9	x
O=C1/C(=C\c2cccc([N+](=O)[O-])c2O)SC(=S)N1Cc1ccccc1	1.1	-8.8	-2.5	1.2	x
Fc1ccc(CN2CCN(c3ncc(Cc4ccccc4)cn3)CC2)c(Cl)c1	-2.1	-0.3	x	x	x
CC1CCN(c2ccc3c(c2)S(=O)(=O)c2cccc(C(=O)NC[C@@H]4CCCO4)c2C3=O)CC1	8.4	9.8	54.3*	19.5	62.0*
CC(=O)Oc1ccc(C(=O)Cc2ccc3ccccc3n2)c(O)c1C	-10.3	-2.5	37.8*	20.6	50.0*
O=C1c2ccccc2S(=O)(=O)c2cc(N3CCOCC3)ccc21	0.2	11.8	44.5*	13.4	50.4*
CCOC(=O)c1c(-c2ccc(C)cc2)csc1NC(=O)/C(C#N)=C/c1ccc(O)c(OC)c1	14.9	13.6	55.2*	42.2*	62.5*
CC(OC(=O)c1ccc(S(=O)(=O)NCc2ccco2)cc1)C(=O)Nc1ccccc1 (stereo not drawn)	-6.3	-4.5	5.8	1.2	x
SMILES	ASAP1 inh	ARFGAP1 inhibitor	HNF4A DNA FP	CSN inh	HNF4a DNA conf
COC(=O)[C@]12C[C@H](CC(=O)NCCc3ccccc3OC)C(=O)N(CCC3=CCCCC3)C1=C[C@H](C(C)(C)C)O[C@@H]2C	9.5	7.3	x	x	x
O=C1/C(=C/c2ccc(O)c([N+](=O)[O-])c2)SC(=S)N1Cc1ccccc1	-9.8	-12.2	29.1	21.2	x
O=S(=O)(Cc1ccccc1)N1CCN(c2ncccn2)CC1	-10.6	-2.8	-0.8	2.0	x
CC(NC(=O)/C(C#N)=C1\N=C(NC(=O)c2ccco2)c2ccccc21)c1ccccc1 (stereo not drawn)	5.3	-8.9	73.6*	10.6	35.5*
CCOc1ccc(/C=N/n2c(C)nnc2C)cc1OC	-2.0	3.9	3.7	1.8	x
CC(=O)c1ccc(NC(=O)c2ccc(NC(=O)c3ccco3)cc2)cc1	x	x	86.4*	19.8	111.0*
C=CCN1C(=O)c2n[nH]c(C(C)C)c2C1c1ccc(C)cc1 (stereo not drawn)	3.7	5.6	x	x	x
CC1CCN(c2ccc3c(c2)S(=O)(=O)c2cccc(C(=O)NC4CC4)c2C3=O)CC1	2.3	7.1	42.6*	17.9	36.1*
Cc1cccc(NC(=O)c2sc3nc(-c4ccc(F)cc4)cn3c2C)n1	0.8	4.4	36.6*	35.9*	38.0*
Cc1ccc(N(CCC#N)C(=O)CSc2nc3ccccc3c(=O)[nH]2)cc1	-15.4	9.2	-1.8	-0.1	x
O=C(NC1CCCCC1)C(c1ccc(C(F)(F)F)cc1)n1c(=O)c(-c2cc3ccccc3[nH]2)nc2ccccc21 (stereo not drawn)	9.7	20.1	-37.5	0.8	x
COC(=O)c1cc2c(c3c4cc(OC)ccc4n(S(=O)(=O)c4ccc(OC)cc4)c13)C(=O)N(C1CCCCC1)C2	-11.4	5.1	x	x	x
COc1ccc(C2CC(c3ccccc3)=NN2S(=O)(=O)c2ccccc2)cc1 (stereo not drawn)	-9.3	4.7	76.7*	5.8	59.3*
O=C(Oc1ccc(-c2cnc3ccccc3n2)cc1)c1cc([N+](=O)[O-])ccc1Cl	-5.6	-2.0	0.0	-0.3	x
Cc1cc(CNC(=O)C(C)Cc2ccccc2)nn1C (stereo not drawn)	-0.3	-5.6	-4.7	0.9	x
O=C(CSc1nc2ccc(Nc3nc(N4CCOCC4)nc(N4CCOCC4)n3)cc2s1)Nc1ccccc1	-0.8	0.2	x	x	x
CN(C)/C=C1\C(=O)ON=C1c1ccccc1	-9.8	4.6	0.2	-2.3	x
COc1cccc(NC(=O)CN(C)C(=O)c2ccc(N3CCOCC3)c([N+](=O)[O-])c2)c1	3.3	12.8	3.9	4.3	x
N#C/C(=C\C1=C(N2CCOCC2)C(=C/c2cccc([N+](=O)[O-])c2)/CC1)C(=O)Nc1ccccc1F	-4.9	-5.0	53.5*	24.5	55.6*
COc1cc(/C=C/c2nc(N)nc(-c3ccccc3O)n2)cc(OC)c1OC	23.7	14.1	-5.4	-0.3	x
COC(=O)c1cc(C(=O)c2cc(F)ccc2O)cn2c(=O)c3c(C)c(C)sc3nc12	8.9	-8.8	68.0*	7.6	65.7*
N#CC1=C(N)N(c2ccc(F)cc2)C2=C(C1c1ccc(O)cc1)S(=O)(=O)CC2 (stereo not drawn)	20.7	9.7	54.7*	43.2*	51.6*
O=C(O)c1cccc2c1C(=O)c1ccc(N3CCCCC3)cc1S2(=O)=O	-8.7	-2.8	43.5*	13.6	42.6*
O=C(/C=C\Nc1ccc2c(c1)OCO2)c1ccc2c(c1)OCO2	-8.1	-9.3	80.8*	-1.2	85.0*
CC1N(C)c2cc(NC(=O)c3ccco3)ccc2C1(C)C (stereo not drawn)	21.3	-0.7	52.5*	102.4	40.7*
